ChEMBL document CHEMBL3576860 (ACS Med Chem Lett, 2015)
Active and inactive are the calls of the source. The rule behind the calls is not given here.

What was measured:
[1] = target: T1, Neuronal acetylcholine receptor; alpha4/beta2 (Rattus norvegicus, UniProt P09483+P12390); assay: Displacement of [3H]epibatidine from rat alpha4beta2 nAChR transfected in HEK293 cell membrane; type: cell membranes
Summary of the method: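 Rat α4β2, α4β4 or α3β4 subtypes; competition binding against [3H]epibatidine; Ki values; means of 3–5 independent experiments, each run in duplicate.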

[2] = target: Neuronal acetylcholine receptor; alpha4/beta4 (Rattus norvegicus, UniProt P09483+P12392); assay: Displacement of [3H]epibatidine from rat alpha4beta4 nAChR transfected in HEK293 cell membrane; type: cell membranes
Neuronal acetylcholine receptor; alpha4/beta4, sequence (P09483 whole entry): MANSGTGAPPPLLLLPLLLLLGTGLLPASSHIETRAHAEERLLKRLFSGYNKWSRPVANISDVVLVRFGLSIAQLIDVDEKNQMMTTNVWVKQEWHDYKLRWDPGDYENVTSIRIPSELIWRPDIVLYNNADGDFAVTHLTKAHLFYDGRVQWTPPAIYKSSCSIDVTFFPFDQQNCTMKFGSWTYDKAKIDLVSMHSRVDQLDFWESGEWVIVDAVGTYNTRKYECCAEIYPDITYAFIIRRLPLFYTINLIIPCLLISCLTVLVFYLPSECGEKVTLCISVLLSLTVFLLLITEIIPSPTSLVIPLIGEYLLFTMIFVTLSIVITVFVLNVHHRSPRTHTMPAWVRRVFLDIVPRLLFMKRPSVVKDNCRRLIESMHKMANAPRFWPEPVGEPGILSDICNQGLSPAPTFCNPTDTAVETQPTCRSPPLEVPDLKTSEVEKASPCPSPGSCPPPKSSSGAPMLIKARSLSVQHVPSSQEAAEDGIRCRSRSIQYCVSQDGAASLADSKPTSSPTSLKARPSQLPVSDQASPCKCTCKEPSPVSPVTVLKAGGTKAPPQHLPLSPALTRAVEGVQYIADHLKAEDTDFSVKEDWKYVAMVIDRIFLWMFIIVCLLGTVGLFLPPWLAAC
Neuronal acetylcholine receptor; alpha4/beta4, sequence (P12392 whole entry): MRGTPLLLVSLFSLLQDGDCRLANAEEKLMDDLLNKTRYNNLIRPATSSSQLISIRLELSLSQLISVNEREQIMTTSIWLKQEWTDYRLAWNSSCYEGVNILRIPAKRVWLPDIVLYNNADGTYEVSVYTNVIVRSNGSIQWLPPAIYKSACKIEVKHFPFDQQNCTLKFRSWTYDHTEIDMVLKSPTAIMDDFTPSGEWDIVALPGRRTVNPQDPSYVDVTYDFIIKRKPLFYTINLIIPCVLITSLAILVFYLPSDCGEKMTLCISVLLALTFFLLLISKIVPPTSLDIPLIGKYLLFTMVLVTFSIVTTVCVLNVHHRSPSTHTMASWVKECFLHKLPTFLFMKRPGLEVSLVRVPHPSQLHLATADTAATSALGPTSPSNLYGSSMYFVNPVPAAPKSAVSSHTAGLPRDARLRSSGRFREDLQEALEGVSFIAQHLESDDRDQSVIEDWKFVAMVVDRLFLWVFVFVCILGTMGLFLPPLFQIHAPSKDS

[3] = target: Neuronal acetylcholine receptor; alpha3/beta4 (Rattus norvegicus, UniProt P04757+P12392); assay: Displacement of [3H]epibatidine from rat alpha3beta4 nAChR transfected in HEK293 cell membrane; type: cell membranes
Neuronal acetylcholine receptor; alpha3/beta4, sequence (P04757 whole entry): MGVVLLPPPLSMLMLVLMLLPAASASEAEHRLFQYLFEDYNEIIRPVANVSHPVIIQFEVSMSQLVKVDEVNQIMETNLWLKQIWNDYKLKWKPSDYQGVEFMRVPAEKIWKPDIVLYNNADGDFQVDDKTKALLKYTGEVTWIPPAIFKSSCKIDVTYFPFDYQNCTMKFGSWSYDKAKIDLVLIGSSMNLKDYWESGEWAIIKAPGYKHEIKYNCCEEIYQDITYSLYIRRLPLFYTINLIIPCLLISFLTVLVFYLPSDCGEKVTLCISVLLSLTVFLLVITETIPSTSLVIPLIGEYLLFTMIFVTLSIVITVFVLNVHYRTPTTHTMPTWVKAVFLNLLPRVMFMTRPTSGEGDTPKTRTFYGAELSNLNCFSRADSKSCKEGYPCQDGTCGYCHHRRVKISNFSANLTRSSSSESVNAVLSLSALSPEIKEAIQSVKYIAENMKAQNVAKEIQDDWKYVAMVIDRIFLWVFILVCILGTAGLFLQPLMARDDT
Neuronal acetylcholine receptor; alpha3/beta4, sequence (P12392 whole entry): as the sequence (P12392 whole entry) above

[4] = target: Neuronal acetylcholine receptor subunit alpha-7 (Rattus norvegicus, UniProt Q05941); assay: Displacement of [3H]MLA from rat alpha7 nAChR transfected in tsA201 cell membrane; type: cell membranes
Neuronal acetylcholine receptor subunit alpha-7, sequence (Q05941 whole entry): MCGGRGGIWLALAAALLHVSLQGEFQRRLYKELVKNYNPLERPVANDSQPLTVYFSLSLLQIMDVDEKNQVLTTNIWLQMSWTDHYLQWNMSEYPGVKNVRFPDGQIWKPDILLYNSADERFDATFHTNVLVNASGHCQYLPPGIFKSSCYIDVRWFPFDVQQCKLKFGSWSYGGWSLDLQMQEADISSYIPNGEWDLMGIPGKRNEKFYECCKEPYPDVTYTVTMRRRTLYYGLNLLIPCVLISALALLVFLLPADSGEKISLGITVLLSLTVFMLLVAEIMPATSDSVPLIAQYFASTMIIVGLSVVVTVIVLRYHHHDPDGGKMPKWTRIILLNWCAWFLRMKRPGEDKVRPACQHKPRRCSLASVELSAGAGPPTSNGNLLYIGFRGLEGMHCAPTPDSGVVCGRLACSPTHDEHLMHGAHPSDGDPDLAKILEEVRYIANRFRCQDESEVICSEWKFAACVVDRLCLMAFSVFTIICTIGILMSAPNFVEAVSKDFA

[5] = target: T1, Neuronal acetylcholine receptor; alpha4/beta2; assay: Antagonist activity at rat alpha4beta2 nAChR expressed in HEK293T cells by FLIPR assay; type: cell-based, HEK-293T
Summary of the method: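 Fluorescence-based FLIPR membrane potential read-out of receptor function; antagonist mode gives an IC50.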

[6] = target: Neuronal acetylcholine receptor; alpha3/beta4 (Rattus norvegicus) (UniProt P04757+P12392); assay: Agonist activity at rat alpha3beta4 nAChR expressed in HEK293T cells by FLIPR assay; type: cell-based; conditions: HEK-293T
[7] = target: T2, Neuronal acetylcholine receptor; alpha4/beta2 (Rattus norvegicus) (UniProt P09483+P12390); assay: Inhibition of rat alpha4beta2 nAChR expressed in Xenopus laevis oocytes assessed as baseline current at 100 uM by two electrode-electrophysiology method; type: cell-based
Summary of the method: (§1)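 α4β2-expressing oocytes: compound at 100 μM applied alone to monitor baseline current, then coapplied with 30 μM ACh to assess the ACh-evoked current.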

[8] = target: T2, Neuronal acetylcholine receptor; alpha4/beta2 (Rattus norvegicus); assay: Inhibition of rat alpha4beta2 nAChR expressed in Xenopus laevis oocytes assessed as inhibition of 30 uM ACh-induced current at 100 uM by two electrode-electrophysiology method; type: cell-based; summary of the method: as §1
[9] = target: T1, Neuronal acetylcholine receptor; alpha4/beta2; assay: Inhibition of rat (alpha4)3(beta2)2 nAChR expressed in Xenopus laevis oocytes assessed as inhibition of 1 mM ACh-induced current by two electrode-electrophysiology method; type: cell-based
Summary of the method: (§2)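 Xenopus oocytes injected with α4 and β2 mRNA at ratio 10:1 for (α4)3(β2)2 or 1:10 for (α4)2(β2)3. Peak currents evoked by fixed ACh (1 mM for 10:1, 100 μM for 1:10) are measured with increasing compound concentrations. Concentration–inhibition curves give IC50, with Ki also reported.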

[10] = target: T1, Neuronal acetylcholine receptor; alpha4/beta2; assay: Inhibition of rat (alpha4)2(beta2)3 nAChR expressed in Xenopus laevis oocytes assessed as inhibition of 100 uM ACh-induced current by two electrode-electrophysiology method; type: cell-based; summary of the method: as §2
Mus musculus = assay: Antidepressant activity in mouse assessed as total swim distance at 1 to 10 mg/kg, sc by forced swimming test; type: functional, organism-based
Summary of the method: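 Mouse forced swim test; subcutaneous doses of 1, 3 and 10 mg/kg; swimming scored.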

T1 sequence (P09483 whole entry): as the sequence (P09483 whole entry) above
T1 sequence (P12390 whole entry): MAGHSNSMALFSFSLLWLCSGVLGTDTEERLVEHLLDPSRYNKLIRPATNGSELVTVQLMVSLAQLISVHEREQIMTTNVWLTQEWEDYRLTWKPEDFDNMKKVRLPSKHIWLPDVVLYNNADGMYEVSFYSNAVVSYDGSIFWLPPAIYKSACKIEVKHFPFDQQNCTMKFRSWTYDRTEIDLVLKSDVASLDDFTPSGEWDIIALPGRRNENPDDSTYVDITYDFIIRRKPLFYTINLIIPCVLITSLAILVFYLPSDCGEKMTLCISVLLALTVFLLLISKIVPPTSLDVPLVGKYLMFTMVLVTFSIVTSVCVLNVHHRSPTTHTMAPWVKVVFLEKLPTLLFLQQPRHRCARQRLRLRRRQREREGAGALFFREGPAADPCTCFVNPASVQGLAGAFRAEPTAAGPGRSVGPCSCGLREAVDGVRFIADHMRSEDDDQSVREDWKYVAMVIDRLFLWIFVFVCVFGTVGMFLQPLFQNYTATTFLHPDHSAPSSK

For `c1cc2c(cn1)C1CCCN1CC2` (racemic), the Ki [1] was 0.071 µM, the Ki [2] was 7.2 µM and the Ki [3] was 100 µM. The Ki [4] was 500 µM, the IC50 [5] was 0.12 µM and the Activity [6] was “inactive”.
Molecule `c1cc2c(cn1)CCN1CCCC21` (racemic) has a Ki [1] of 13 µM, a Ki [2] of 100 µM and a Ki [3] of 100 µM.
Work on `c1cc2c(cn1)[C@@H]1CCCN1CC2` yielded a Ki [1] of 3.4 µM, a Ki [2] of 100 µM and a Ki [3] of 100 µM. For the same molecule, the Ki [4] was greater than 300 µM.
In the case of `c1cc2c(cn1)[C@H]1CCCN1CC2`, the Ki [2] is reported as 3.7 µM, the Ki [3] is reported as 50 µM and the Ki [4] is reported as 300 µM. The inhibition [7] was “inactive”, the inhibition [8] was “Active” and the IC50 [9] was 135 µM. For the same molecule, the Ki [9] was 15 µM, the IC50 [10] was 87 µM and the Ki [10] was 0.34 µM. For the same molecule, the Activity (Mus musculus) was “inactive”.
